# Assay results taken from ChEMBL document CHEMBL3868583, “6-Aryl substituted 4-(4-cyanomethyl) phenylamino quinazolines as a new class of isoform-selective PI3K-alpha inhibitors” (Eur J Med Chem, 2016).
# Tests used:
# [1] = Anticancer activity against Swiss mouse EAC cells implanted in Swiss mouse assessed as tumor growth inhibition at 70 mg/kg, ip administered for 1 to 9 days measured on day 12 relative to control; type: functional; settings: Ehrlich, read-out: TGI
# How it was run: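 Swiss mice given 1 × 10^7 EAC cells i.p. on day 0, randomized next day (treated n=7, control n=10). Compound given i.p. days 1-9; saline control (0.2 ml i.p.), 5-fluorouracil 20 mg/kg i.p. reference. Sacrificed day 12; ascitic fluid collected; % TGI from total peritoneal tumor cell count versus control.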
# [2] = tested on: PC-3; experiment: Induction of cell cycle arrest in human PC3 cells assessed as accumulation at G1 phase at 20 uM after 24 hrs by propidium iodide-staining based FACS analysis (reference value: 39 %); type: functional
# How it was run: (§1)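 MCF-7 or PC-3 cells treated at indicated concentrations for 24 h, pelleted, PBS-washed, fixed in ice-cold 70% ethanol overnight at 4 °C. RNase 0.2 mg/mL 1 h at 37 °C, propidium iodide 10 µg/mL 30 min dark. 10,000 events (FL2-A vs FL2-W) by flow cytometry; fractions in apoptosis/sub-G1, G1, S, G2-M.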
# [3] = tested on: PC-3; experiment: Induction of cell cycle arrest in human PC3 cells assessed as apoptotic cells at 10 uM after 24 hrs by propidium iodide-staining based FACS analysis (reference value: 2 %); type: functional
# How it was run: (§2)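 PC-3 cells exposed 24 h at indicated concentrations, pelleted, fixed overnight in ice-cold 70% ethanol at 4 °C, RNase 0.2 mg/mL at 37 °C 1 h, propidium iodide 10 µg/mL 30 min in dark; 10,000 events acquired (FL2-A vs FL2-W); DNA histograms modelled for apoptotic (sub-G1), G1, S and G2-M fractions.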
# [4] = tested on: Mus musculus; experiment: Toxicity in Swiss mouse implanted with Swiss mouse EAC cells assessed as body weight at 70 mg/kg, ip administered for 1 to 9 days measured on day 1 (reference value: 22.8 g); type: organism-based, Ehrlich; settings: in vivo
# [5] = tested on: PC-3; experiment: Induction of cell cycle arrest in human PC3 cells assessed as accumulation at S phase at 20 uM after 24 hrs by propidium iodide-staining based FACS analysis (reference value: 44 %); type: functional; how it was run: as §1
# [6] = tested on: PC-3; experiment: Induction of cell cycle arrest in human PC3 cells assessed as accumulation at S phase at 30 uM after 24 hrs by propidium iodide-staining based FACS analysis (reference value: 44 %); type: functional; how it was run: as §2
# [7] = tested on: PC-3; experiment: Induction of cell cycle arrest in human PC3 cells assessed as apoptotic cells at 20 uM after 24 hrs by propidium iodide-staining based FACS analysis (reference value: 2 %); type: functional; how it was run: as §2
# [8] = tested on: PC-3; experiment: Induction of cell cycle arrest in human PC3 cells assessed as accumulation at S phase at 10 uM after 24 hrs by propidium iodide-staining based FACS analysis (reference value: 44 %); type: functional; how it was run: as §1
# [9] = tested on: PC-3; experiment: Induction of cell cycle arrest in human PC3 cells assessed as accumulation at G1 phase at 10 uM after 24 hrs by propidium iodide-staining based FACS analysis (reference value: 39 %); type: functional; how it was run: as §1
# [10] = Downregulation of PI3Kgamma expression in human PC3 cells at 30 uM by Western blot analysis; type: functional, cell-based; settings: PC-3
# How it was run: (§3)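 MCF-7 or PC-3 cells (2 × 10^6) treated with compound, lysed (1 × 10^6 cells) in cold NP-40 buffer with protease inhibitors 30 min on ice, 12,000 g 10 min 4 °C. 50 µg protein per lane on SDS-PAGE, PVDF transfer, 5% milk block, primary antibody 2 h, HRP secondary 1 h, ECL on film; β-actin internal control.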
# [11] = tested on: PC-3; experiment: Induction of cell cycle arrest in human PC3 cells assessed as accumulation at G1 phase at 30 uM after 24 hrs by propidium iodide-staining based FACS analysis (reference value: 39 %); type: functional; how it was run: as §1
# [12] = tested on: PC-3; experiment: Induction of apoptosis in human PC3 cells assessed as loss of mitochondrial membrane potential at 10 uM after 24 hrs by rhodamine-123-staining based FACS analysis (reference value: 5 % ); type: functional
# How it was run: (§4)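 Cells (MCF-7 or PC-3) exposed to indicated concentrations for 24 h; rhodamine-123 (5 µM) added 1 h before end. Cells collected, PBS-washed; fluorescence of 10,000 events read in FL-1 by flow cytometry, loss of mitochondrial potential scored as decreased intensity.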
# [13] = molecular target: Phosphatidylinositol 4,5-bisphosphate 3-kinase catalytic subunit beta isoform (Homo sapiens, UniProt P42338); experiment: Inhibition of PI3Kbeta (unknown origin) using diC8 PIP2 as substrate up to 20 uM after 60 mins by ADP-glo assay
# [14] = tested on: MCF7; experiment: Induction of cell cycle arrest in human MCF7 cells assessed as accumulation at G2 phase at 30 uM after 24 hrs by propidium iodide-staining based FACS analysis (reference value: 20 %); type: functional; how it was run: as §1
# [15] = tested on: MCF7; experiment: Induction of cell cycle arrest in human MCF7 cells assessed as accumulation at G2 phase at 20 uM after 24 hrs by propidium iodide-staining based FACS analysis (reference value: 20 %); type: functional; how it was run: as §1
# [16] = tested on: MCF7; experiment: Induction of cell cycle arrest in human MCF7 cells assessed as accumulation at S phase at 10 uM after 24 hrs by propidium iodide-staining based FACS analysis (reference value: 30 %); type: functional; how it was run: as §1
# [17] = tested on: Mus musculus; experiment: Toxicity in Swiss mouse implanted with Swiss mouse EAC cells assessed as body weight at 25 mg/kg, ip administered for 1 to 9 days measured on day 9 (reference value: 27.7 g); type: organism-based, Ehrlich; settings: in vivo
# [18] = tested on: MCF7; experiment: Induction of apoptosis in human MCF7 cells assessed as loss of mitochondrial membrane potential at 20 uM after 24 hrs by rhodamine-123-staining based FACS analysis (reference value: 7 % ); type: functional; how it was run: as §4
# [19] = Downregulation of PI3Kbeta expression in human MCF7 cells at 30 uM by Western blot analysis; type: functional, cell-based; how it was run: as §3
# [20] = tested on: MCF7; experiment: Induction of cell cycle arrest in human MCF7 cells assessed as apoptotic cells at 20 uM after 24 hrs by propidium iodide-staining based FACS analysis (reference value: 8 %); type: functional; how it was run: as §1
# [21] = tested on: Mus musculus; experiment: Toxicity in Swiss mouse implanted with Swiss mouse EAC cells assessed as mortality at 25 mg/kg, ip administered for 1 to 9 days measured on day 12; type: organism-based, Ehrlich; settings: in vivo
# How it was run: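 1×10^7 EAC cells injected intraperitoneally into Swiss mice on day 0. Mice randomized next day: treated groups n=7, saline control n=10 (0.2 ml i.p.). Dosing i.p. days 1–9. Sacrifice on day 12; ascitic fluid collected from the peritoneal cavity. % tumor growth inhibition from total tumor cell count versus control. Body weight and mortality tracked.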
# [22] = Downregulation of PI3Kdelta expression in human MCF7 cells at 30 uM by Western blot analysis; type: functional, cell-based; how it was run: as §3
# [23] = tested on: MCF7; experiment: Induction of cell cycle arrest in human MCF7 cells assessed as accumulation at S phase at 20 uM after 24 hrs by propidium iodide-staining based FACS analysis (reference value: 30 %); type: functional; how it was run: as §1
# [24] = tested on: Mus musculus; experiment: Toxicity in Swiss mouse implanted with Swiss mouse EAC cells assessed as body weight at 25 mg/kg, ip administered for 1 to 9 days measured on day 12 (reference value: 28.4 g); type: organism-based, Ehrlich; settings: in vivo
# Phosphatidylinositol 4,5-bisphosphate 3-kinase catalytic subunit beta isoform, sequence (P42338 whole entry, looked up, canonical isoform): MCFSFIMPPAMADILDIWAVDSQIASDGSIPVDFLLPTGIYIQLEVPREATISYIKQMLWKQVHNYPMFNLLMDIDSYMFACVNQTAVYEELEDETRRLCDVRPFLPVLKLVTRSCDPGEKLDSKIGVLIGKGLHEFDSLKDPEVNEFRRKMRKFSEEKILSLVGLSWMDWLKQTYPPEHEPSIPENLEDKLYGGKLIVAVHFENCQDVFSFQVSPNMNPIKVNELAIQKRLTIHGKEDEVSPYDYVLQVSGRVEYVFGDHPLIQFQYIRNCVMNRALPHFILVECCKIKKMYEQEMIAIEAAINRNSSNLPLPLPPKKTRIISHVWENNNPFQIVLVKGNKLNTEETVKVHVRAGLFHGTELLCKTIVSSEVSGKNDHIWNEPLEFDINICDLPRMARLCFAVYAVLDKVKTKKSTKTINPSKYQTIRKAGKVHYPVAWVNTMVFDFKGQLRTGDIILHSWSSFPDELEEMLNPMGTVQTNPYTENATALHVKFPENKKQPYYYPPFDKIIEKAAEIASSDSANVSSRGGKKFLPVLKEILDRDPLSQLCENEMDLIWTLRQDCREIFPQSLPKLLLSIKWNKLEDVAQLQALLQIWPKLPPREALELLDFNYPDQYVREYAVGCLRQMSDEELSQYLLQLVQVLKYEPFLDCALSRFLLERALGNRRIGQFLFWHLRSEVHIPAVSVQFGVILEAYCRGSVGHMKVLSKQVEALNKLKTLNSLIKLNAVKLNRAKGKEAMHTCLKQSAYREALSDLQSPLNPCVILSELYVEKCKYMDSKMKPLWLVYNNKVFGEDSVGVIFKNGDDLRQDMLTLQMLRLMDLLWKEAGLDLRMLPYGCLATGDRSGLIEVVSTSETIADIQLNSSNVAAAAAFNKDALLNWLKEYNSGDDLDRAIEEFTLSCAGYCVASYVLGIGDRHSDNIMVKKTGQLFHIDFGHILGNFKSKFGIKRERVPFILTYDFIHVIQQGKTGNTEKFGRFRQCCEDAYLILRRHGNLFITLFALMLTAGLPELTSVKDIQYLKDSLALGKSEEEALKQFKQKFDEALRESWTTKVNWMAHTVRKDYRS
smiles,measurement,setting,value
N#CCc1ccc(Nc2ncnc3ccc(-c4cncc5ccccc45)cc23)cc1,inhibition in vivo at 70 mg/kg,[1],25.8%
same,Activity,[2],65%
same,Activity,[3],4%
same,Activity,[4],21.42 g
same,Activity,[5],26%
same,Activity,[6],46%
same,Activity,[7],10%
same,Activity,[8],56%
same,Activity,[9],44%
same,Activity,[10],20%
same,Activity,[11],42%
same,Activity,[12],8%
same,inhibition,[13],0%
N#CCc1ccc(Nc2ncnc3ccc(-c4ccc5[nH]ccc5c4)cc23)cc1,Activity,[14],4%
same,Activity,[15],7%
same,Activity,[16],40%
same,Activity,[17],22.57 g
same,Activity,[18],15%
same,Activity,[19],4%
same,Activity,[20],12%
same,Activity,[21],Non-Toxic
same,Activity,[22],30%
same,Activity,[23],42%
same,Activity,[24],23.8 g
